This note sets out measurements from ChEMBL document CHEMBL4406794, “N-(7-Cyano-6-(4-fluoro-3-(2-(3-(trifluoromethyl)phenyl)acetamido)phenoxy)benzo[d]thiazol-2-yl)cyclopropanecarboxamide (TAK-632) Analogues as Novel Necroptosis Inhibitors by Targeting Receptor-Interacting Protein Kinase 3 (RIPK3): Synthesis, Structure-Activity Relationships, and in Vivo Efficacy” (J Med Chem, 2019).

One may read the Kd as the constant that tells how readily two partners part at equilibrium. Low values mean a tighter complex, high ones a looser complex. Usually Cmax stands for the highest concentration seen after dosing. One may read the clearance as a measure of how efficiently the substance is removed, as volume per time. Higher therefore signals efficient removal. A word on the AUC(0-t): it is exposure summed from dosing to a finite time, without extrapolation to infinity. High values mean more exposure, low ones less exposure.

Data set [1] deals with T1, Receptor-interacting serine/threonine-protein kinase 1 (Homo sapiens, UniProt Q13546).
T1 sequence (Q13546 whole entry): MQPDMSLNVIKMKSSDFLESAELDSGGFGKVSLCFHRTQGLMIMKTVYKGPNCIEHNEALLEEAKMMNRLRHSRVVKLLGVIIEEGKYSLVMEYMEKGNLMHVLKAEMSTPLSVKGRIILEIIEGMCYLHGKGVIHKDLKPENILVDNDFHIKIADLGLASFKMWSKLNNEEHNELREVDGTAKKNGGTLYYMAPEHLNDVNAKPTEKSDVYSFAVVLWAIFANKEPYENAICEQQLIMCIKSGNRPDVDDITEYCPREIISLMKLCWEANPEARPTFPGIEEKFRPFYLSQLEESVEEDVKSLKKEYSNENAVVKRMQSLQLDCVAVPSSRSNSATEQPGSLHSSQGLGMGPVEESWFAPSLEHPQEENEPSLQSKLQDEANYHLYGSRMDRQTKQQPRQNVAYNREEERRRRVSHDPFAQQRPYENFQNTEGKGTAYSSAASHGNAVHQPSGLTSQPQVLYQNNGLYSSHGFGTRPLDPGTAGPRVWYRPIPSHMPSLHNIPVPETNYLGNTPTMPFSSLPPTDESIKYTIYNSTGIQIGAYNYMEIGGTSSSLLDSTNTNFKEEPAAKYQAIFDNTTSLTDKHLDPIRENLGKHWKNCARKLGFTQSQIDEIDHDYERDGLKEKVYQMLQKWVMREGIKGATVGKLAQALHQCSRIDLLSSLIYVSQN
The data set can be described thus: Binding affinity to wild-type human partial length RIPK1 (M1 to K305 residues) expressed in bacterial expression system after 1 hr by quantitative PCR based KINOMEscan assay. The method, boiled down: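 KINOMEscan competition binding. Bound kinase eluted with 0.5 μM nonbiotinylated ligand for 30 min and quantified by qPCR. Duplicates averaged.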

The subject of data set [2] is Serine/threonine-protein kinase B-raf (Homo sapiens), P15056 [V600E]. Put plainly: Inhibition of human partial length BRAF V600E mutant (S429 to E741 residues) expressed in mammalian expression system assessed as enzyme remaining activity at 1000 nM by Kinomescan method relative to control.
Data set [3] concerns the target Vascular endothelial growth factor receptor 2 (Homo sapiens) (UniProt P35968). The data set can be described thus: Inhibition of wild-type human partial length VEGFR2 (R787 to P1253 residues) expressed in mammalian expression system assessed as enzyme remaining activity at 1000 nM by Kinomescan method relative to control.
Data set [4] addresses Mitogen-activated protein kinase kinase kinase 4 (Homo sapiens) (UniProt Q9Y6R4). The data set can be described thus: Inhibition of wild-type human partial length MAP3K4 (G1319 to E1608 residues) expressed in bacterial expression system assessed as enzyme remaining activity at 1000 nM by Kinomescan method relative to control.
Data set [5] has as its target Dual specificity mitogen-activated protein kinase kinase 1 (Homo sapiens) (UniProt Q02750). The data set can be described thus: Inhibition of wild-type human full length MEK1 (M1 to V393 residues) expressed in mammalian expression system assessed as enzyme remaining activity at 1000 nM by Kinomescan method relative to control.
The target in data set [6] is Mitogen-activated protein kinase 14 (Homo sapiens) (UniProt Q16539). Put plainly: Inhibition of wild-type human full length p38-alpha (M1 to S360 residues) expressed in bacterial expression system assessed as enzyme remaining activity at 1000 nM by Kinomescan method relative to control.
Chain of Mitogen-activated protein kinase 14 (Homo sapiens) (Q16539 whole entry, the tested form may be a part): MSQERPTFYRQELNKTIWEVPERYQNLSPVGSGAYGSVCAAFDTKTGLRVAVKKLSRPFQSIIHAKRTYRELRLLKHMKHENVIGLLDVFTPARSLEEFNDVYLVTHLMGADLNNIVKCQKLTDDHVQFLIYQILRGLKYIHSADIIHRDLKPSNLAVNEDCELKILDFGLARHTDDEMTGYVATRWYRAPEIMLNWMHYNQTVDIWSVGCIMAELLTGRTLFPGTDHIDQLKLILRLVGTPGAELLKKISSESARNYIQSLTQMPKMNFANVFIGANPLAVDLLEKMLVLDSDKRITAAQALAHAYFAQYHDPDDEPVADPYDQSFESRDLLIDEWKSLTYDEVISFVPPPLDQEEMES
The next data set relates to HT-29. Put plainly: Cytoprotection against TNFalpha/cycloheximide/Z-VAD-fmk-induced necroptosis in human HT-29 cells at 3 uM treated prior to TNFalpha/cycloheximide/Z-VAD-fmk stimulation and measured after 12 hrs by cell-Titer Glo luminescent cell viability assay. In kind it is functional, cell-based. In short, it runs like this:
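HT-29 cells pretreated with compound at 3 μM or DMSO, then given TNF-α 20 ng/mL, cycloheximide 5 μg/mL and z-VAD-fmk 20 μM for 12 h. Viability read by CellTiter-Glo luminescence.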

Data set [7] has as its target T2, Receptor-interacting serine/threonine-protein kinase 3 (Homo sapiens, UniProt Q9Y572). Put plainly: Inhibition of RIPK3 phosphorylation in TNFalpha/smac mimetic/Z-VAD-fmk stimulated human HT-29 cells at 1 uM treated prior to TNFalpha/smac mimetic/Z-VAD-fmk stimulation and measured after 2 to 4 hrs by SDS-PAGE based immunoblot assay. In kind it is cell-based. Background: Immunoblotting shows a protein as a band on a membrane.

For data set [8], the target named is T2, Receptor-interacting serine/threonine-protein kinase 3. Put plainly: Inhibition of RIPK3 phosphorylation in human HT-29 cells assessed as reduction in TNFalpha/smac mimetic/Z-VAD-fmk-induced necrosome formation at 1 uM treated prior to TNFalpha/smac mimetic/Z-VAD-fmk stimulation and measured after 4 hrs by immunoprecipitation based assay. In kind it is cell-based. In short, it runs like this:
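HT-29 cells treated with 1 μM compound or DMSO for 4 h, then lysed in M2 buffer. Lysates immunoprecipitated overnight at 4 °C with anti-RIPK1 (1 μg) on protein A/G agarose. Bound proteins boiled off and resolved on 4–20% SDS gels, then immunoblotted.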

For data set [9], the system named is Mus musculus. Put plainly: Protection against TNFalpha/Z-VAD-fmk-induced C57BL/6J mouse model of systemic inflammatory response syndrome assessed as increase in body temperature at 5 to 50 mg/kg, po administered via gavage 2 hrs prior to Z-VAD-fmk addition for 15 mins followed by TNFalpha stimulation for 1 hr and subsequent Z-VAD-fmk addition meaured up to 50 hrs post TNFalpha stimulation by electric thermometer. In kind it is functional, organism-based. The method, boiled down: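 Female C57BL/6 mice, fasted overnight, n=10 per group. Compound given by oral gavage at 5, 25 or 50 mg/kg 2 h before TNF. z-VAD-fmk 180 µg i.p., then 15 min later mTNF-α 400 µg/kg i.v. in endotoxin-free PBS, then a further 70 µg z-VAD-fmk i.p. 1 h later. Body temperature and survival followed, compared with vehicle by one-way ANOVA.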

A short description of data set [10]: Cmax in Sprague-Dawley rat at 1 mg/kg, iv by LC-tandem mass spectrometry analysis. In kind it is ADME, organism-based. Set-up: dose 1 mg/kg, route intravenous. Conditions: in vivo. In short, it runs like this: (§1)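 Male Sprague-Dawley rats dosed once i.v. at 1 mg/kg or intragastrically at 5 mg/kg. Compound dissolved in 5% DMSO, 10% Tween 80, 75% physiological saline at 0.2 and 1 mg/mL. Blood taken at several time points, plasma spun at 4 °C, stored at -80 °C, assayed by LC/MS/MS. Parameters from individual animals by noncompartmental analysis.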

Data set [11] can be described thus: Clearance in Sprague-Dawley rat at 1 mg/kg, iv by LC-tandem mass spectrometry analysis. In kind it is ADME, organism-based. Conditions: in vivo. The method, boiled down:
as §1

The nature of data set [12]: AUC (0 to t) in Sprague-Dawley rat at 5 mg/kg, po by LC-tandem mass spectrometry analysis. Conditions: in vivo. In kind it is ADME, organism-based. The method, boiled down: as §1
The test system of data set [13] is Mus musculus. The data set can be described thus: Protection against TNFalpha/Z-VAD-fmk-induced C57BL/6J mouse model of systemic inflammatory response syndrome at 25 mg/kg, po administered via gavage 2 hrs prior to Z-VAD-fmk addition for 15 mins followed by TNFalpha stimulation for 1 hr and subsequent Z-VAD-fmk addition meaured up to 50 hrs post TNFalpha stimulation relative to control. In kind it is functional. The method, boiled down:
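Overnight-fasted C57BL/6 female mice, n=10 per group. Test compound was given by oral gavage 2 h before mTNF-α. z-VAD-fmk (180 µg) was injected ip, then 15 min later mTNF-α in endotoxin-free PBS was injected iv (400 µg/kg). A second z-VAD-fmk dose (70 µg) was given ip 1 h after TNF. Body temperature and survival were followed against vehicle. One-way ANOVA was used.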

The source made the active and inactive calls. No cut-off for these calls is given here.

T2 sequence (Q9Y572 whole entry, looked up): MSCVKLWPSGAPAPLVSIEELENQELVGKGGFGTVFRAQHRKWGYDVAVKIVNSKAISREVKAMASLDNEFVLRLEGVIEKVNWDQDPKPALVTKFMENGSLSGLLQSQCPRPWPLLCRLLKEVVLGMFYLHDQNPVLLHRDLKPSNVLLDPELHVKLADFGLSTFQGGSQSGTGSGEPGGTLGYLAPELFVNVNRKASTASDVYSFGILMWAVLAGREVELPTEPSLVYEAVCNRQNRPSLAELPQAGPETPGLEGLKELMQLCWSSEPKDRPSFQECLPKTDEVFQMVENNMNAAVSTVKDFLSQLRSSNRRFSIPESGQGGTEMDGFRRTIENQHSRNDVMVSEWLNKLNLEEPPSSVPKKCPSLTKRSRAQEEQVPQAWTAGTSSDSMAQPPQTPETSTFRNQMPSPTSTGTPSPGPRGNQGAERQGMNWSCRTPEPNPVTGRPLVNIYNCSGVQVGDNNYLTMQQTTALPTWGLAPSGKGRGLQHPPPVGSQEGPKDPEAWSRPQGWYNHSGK
Chain of Mitogen-activated protein kinase kinase kinase 4 (Homo sapiens) (Q9Y6R4 whole entry, the tested form may be a part): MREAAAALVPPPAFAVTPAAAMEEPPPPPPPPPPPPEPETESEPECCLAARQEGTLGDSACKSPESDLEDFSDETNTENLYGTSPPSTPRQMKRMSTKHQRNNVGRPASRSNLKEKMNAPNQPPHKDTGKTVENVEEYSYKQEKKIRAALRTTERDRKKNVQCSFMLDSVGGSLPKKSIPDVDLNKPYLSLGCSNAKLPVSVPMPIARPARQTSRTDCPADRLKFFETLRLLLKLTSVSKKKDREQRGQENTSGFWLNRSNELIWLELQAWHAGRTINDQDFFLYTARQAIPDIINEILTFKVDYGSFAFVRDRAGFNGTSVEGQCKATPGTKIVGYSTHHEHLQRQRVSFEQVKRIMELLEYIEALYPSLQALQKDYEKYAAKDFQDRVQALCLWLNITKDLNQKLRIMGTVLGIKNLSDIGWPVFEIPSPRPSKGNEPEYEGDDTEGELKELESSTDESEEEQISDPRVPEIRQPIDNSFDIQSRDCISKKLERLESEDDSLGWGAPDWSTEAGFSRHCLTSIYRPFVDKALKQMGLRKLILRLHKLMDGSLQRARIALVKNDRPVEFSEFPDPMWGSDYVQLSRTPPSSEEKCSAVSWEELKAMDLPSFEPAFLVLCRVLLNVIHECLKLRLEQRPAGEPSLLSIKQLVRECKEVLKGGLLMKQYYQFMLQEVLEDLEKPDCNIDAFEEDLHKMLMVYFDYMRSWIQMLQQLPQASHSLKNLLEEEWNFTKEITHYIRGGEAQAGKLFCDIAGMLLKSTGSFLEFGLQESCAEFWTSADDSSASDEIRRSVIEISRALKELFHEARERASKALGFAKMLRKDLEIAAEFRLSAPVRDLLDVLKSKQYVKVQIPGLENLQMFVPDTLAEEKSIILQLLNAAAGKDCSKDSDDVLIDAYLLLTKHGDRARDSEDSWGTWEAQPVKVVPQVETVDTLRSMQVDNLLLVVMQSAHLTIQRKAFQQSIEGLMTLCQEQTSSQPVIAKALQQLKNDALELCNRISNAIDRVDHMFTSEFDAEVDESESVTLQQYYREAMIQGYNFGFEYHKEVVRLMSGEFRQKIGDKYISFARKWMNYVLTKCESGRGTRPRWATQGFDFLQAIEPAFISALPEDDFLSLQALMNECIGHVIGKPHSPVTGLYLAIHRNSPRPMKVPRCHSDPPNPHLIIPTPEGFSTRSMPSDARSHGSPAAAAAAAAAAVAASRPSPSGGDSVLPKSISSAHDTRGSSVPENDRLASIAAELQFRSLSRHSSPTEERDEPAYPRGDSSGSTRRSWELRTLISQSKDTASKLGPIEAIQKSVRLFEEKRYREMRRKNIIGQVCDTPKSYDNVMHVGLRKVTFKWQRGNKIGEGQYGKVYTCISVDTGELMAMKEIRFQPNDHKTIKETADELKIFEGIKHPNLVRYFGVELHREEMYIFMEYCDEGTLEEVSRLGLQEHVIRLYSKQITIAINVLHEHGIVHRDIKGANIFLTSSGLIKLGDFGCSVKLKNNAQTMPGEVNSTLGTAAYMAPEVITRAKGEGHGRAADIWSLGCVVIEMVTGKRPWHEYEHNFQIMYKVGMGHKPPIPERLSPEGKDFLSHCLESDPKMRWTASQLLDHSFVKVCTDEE
Chain of Serine/threonine-protein kinase B-raf (Homo sapiens), P15056 [V600E] (P15056 whole entry V600E, the tested form may be a part): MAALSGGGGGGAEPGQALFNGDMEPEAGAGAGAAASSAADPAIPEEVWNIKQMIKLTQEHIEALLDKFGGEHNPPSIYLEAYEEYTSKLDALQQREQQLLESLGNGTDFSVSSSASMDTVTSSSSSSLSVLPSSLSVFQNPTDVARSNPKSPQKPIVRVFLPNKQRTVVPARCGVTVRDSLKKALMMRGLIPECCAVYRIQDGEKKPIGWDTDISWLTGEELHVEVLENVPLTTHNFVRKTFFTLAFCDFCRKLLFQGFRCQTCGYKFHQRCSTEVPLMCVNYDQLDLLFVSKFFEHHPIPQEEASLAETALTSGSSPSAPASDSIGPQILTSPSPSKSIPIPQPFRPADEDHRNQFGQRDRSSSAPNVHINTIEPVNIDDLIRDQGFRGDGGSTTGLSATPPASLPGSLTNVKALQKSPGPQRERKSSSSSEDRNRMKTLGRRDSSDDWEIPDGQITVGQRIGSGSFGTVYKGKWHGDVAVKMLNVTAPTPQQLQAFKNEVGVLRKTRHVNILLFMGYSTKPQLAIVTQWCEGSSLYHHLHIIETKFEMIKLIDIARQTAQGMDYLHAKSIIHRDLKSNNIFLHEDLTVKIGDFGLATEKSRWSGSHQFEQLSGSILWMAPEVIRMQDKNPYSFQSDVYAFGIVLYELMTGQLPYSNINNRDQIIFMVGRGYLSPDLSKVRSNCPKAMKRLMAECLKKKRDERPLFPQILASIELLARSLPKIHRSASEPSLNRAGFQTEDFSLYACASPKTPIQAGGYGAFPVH
Chain of Vascular endothelial growth factor receptor 2 (Homo sapiens) (P35968 whole entry, the tested form may be a part): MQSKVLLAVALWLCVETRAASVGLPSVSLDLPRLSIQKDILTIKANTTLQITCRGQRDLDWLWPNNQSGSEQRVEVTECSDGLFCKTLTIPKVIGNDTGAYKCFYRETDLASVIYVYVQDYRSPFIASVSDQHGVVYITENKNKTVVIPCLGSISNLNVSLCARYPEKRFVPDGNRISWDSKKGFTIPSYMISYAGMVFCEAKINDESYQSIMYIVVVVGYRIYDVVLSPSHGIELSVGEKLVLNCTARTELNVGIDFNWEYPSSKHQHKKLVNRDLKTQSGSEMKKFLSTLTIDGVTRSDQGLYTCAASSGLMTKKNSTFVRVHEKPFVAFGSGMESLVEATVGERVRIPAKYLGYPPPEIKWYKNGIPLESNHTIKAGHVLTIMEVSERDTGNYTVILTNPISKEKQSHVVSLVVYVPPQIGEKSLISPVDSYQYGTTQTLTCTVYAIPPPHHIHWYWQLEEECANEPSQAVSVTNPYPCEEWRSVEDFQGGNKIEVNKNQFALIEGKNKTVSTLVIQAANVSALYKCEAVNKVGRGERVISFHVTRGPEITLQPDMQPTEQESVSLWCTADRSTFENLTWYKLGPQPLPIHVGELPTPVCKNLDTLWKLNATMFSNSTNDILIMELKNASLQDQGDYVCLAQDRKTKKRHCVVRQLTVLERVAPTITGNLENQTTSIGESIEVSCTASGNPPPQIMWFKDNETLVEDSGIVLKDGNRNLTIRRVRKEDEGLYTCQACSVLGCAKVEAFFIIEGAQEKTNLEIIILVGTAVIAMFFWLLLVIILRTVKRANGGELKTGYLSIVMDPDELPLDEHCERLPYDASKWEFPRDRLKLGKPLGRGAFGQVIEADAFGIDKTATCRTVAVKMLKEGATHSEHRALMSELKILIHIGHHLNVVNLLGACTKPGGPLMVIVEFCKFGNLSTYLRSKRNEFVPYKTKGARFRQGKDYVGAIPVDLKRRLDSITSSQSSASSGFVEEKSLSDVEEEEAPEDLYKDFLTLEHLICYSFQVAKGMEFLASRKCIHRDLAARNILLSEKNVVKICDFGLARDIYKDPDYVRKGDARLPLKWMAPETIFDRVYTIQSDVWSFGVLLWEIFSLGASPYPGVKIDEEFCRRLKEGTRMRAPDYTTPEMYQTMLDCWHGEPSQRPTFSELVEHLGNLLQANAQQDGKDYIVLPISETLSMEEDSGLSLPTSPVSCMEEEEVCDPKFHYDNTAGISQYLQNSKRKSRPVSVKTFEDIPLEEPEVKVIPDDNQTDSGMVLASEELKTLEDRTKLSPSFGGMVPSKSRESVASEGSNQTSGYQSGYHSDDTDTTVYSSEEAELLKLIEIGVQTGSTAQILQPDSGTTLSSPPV
Chain of Dual specificity mitogen-activated protein kinase kinase 1 (Homo sapiens) (Q02750 whole entry, the tested form may be a part): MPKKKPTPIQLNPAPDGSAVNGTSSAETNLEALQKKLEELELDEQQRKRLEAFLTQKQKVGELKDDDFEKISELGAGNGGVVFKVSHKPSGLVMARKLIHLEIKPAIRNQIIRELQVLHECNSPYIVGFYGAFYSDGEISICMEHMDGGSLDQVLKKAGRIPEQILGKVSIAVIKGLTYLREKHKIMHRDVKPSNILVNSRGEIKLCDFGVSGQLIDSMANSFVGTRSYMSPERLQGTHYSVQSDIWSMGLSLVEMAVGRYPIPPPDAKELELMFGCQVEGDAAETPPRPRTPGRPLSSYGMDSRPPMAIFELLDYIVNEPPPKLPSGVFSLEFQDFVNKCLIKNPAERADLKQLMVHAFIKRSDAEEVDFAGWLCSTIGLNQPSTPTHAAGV

In [1], `O=C(Nc1cccc(Br)c1)Nc1cc(Oc2ccc3nc(NC(=O)C4CC4)sc3c2)ccc1F` came in with a Kd of more than 5 µM. The Activity in [2] was 1.8%; in [3], 2.8%; in [4] it was 100%; in [5], 100%; in data set [6], 23%; in the data set with Mus musculus [13], 100%. The outcome with HT-29 and in the data set with Mus musculus [9] was Active. In addition, the inhibition entry in data set [7] and in [8] was “Active” in each case. The Cmax in data set [10] turned out to be 4600 ng/mL. This molecule also had a clearance in data set [11] of 2.6 mL/min/kg. For the same molecule, the AUC(0-t) in [12] was found to be 7010 ng·h/mL.
